What was measured:
[1] = Plasma clearance in mouse at 3 mg/kg, iv and 10 mg/kg, po; type: ADME, organism-based
[2] = Volume of distribution at steady state in mouse at 3 mg/kg, iv and 10 mg/kg, po; type: ADME, organism-based; settings: in vivo, read-out: Vdss
[3] = Cmax in mouse at 3 mg/kg, iv and 10 mg/kg, po; type: ADME, organism-based; settings: in vivo
[4] = Half life in mouse at 10 mg/kg, po; type: ADME, organism-based; parameters: dose 10 mg/kg, route oral; settings: in vivo
[5] = Oral bioavailability in mouse at 10 mg/kg; type: ADME, organism-based; settings: in vivo
Cytochrome P450 1A2 = target: T1, Cytochrome P450 1A2 (Homo sapiens, UniProt P05177); test: Inhibition of human CYP1A2; type: ADME
T1 sequence (P05177 whole entry): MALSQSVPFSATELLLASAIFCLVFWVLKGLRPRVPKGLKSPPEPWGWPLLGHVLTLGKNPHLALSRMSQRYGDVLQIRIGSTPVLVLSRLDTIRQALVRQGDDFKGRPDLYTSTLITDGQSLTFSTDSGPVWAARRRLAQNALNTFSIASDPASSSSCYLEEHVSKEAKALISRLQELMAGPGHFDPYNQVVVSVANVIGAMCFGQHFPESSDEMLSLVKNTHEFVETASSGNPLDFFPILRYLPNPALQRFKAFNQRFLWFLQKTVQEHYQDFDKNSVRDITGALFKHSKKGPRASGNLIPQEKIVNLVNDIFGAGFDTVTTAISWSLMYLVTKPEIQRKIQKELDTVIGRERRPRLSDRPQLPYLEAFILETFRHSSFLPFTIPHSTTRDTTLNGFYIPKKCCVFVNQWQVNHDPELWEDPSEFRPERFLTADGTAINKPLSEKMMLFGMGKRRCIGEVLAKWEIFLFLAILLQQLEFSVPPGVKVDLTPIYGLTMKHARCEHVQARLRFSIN

Cytochrome P450 2D6 = Cytochrome P450 2D6 (Homo sapiens, UniProt P10635); test: Inhibition of human CYP2D6 at >100 uM; type: ADME
Cytochrome P450 2C19 = Cytochrome P450 2C19 (Homo sapiens, UniProt P33261); test: Inhibition of human CYP2C19; type: ADME
[6] = target: Nitric oxide synthase, inducible (Homo sapiens, UniProt P35228); test: Inhibition of human iNOS expressed in HEK293 cells assessed as inhibition of nitric oxide production after 18 hrs using 2,3-diaminonaphthalene by fluorescence assay; type: cell-based
Summary of the method: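 HEK293 cells grown to ~70% confluence in DMEM/10% FBS with pen/strep, transiently transfected with 10 μg human or murine iNOS plasmid plus Fugene 6 for 4 h at 37 °C, 10% CO2. Cells replated at 5e5 cells/mL and dosed with compound at once; 1400W (100 μM final) as positive control. After 18 h, DAN (10 μg/mL final) in HCl (0.1 N final) added for 20 min at room temperature. Fluorescence read after NaOH (0.12 N final).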

Nitric oxide synthase 3 = target: T2, Nitric oxide synthase 3 (Homo sapiens, UniProt P29474); test: Inhibition of human eNOS expressed in HEK293 cells assessed as inhibition A23187 induced nitric oxide production incubated for 24 hrs measured after 18 hrs of […] challenge using 2,3-diaminonaphthalene by fluorescence assay; type: cell-based
T2 sequence (P29474 whole entry): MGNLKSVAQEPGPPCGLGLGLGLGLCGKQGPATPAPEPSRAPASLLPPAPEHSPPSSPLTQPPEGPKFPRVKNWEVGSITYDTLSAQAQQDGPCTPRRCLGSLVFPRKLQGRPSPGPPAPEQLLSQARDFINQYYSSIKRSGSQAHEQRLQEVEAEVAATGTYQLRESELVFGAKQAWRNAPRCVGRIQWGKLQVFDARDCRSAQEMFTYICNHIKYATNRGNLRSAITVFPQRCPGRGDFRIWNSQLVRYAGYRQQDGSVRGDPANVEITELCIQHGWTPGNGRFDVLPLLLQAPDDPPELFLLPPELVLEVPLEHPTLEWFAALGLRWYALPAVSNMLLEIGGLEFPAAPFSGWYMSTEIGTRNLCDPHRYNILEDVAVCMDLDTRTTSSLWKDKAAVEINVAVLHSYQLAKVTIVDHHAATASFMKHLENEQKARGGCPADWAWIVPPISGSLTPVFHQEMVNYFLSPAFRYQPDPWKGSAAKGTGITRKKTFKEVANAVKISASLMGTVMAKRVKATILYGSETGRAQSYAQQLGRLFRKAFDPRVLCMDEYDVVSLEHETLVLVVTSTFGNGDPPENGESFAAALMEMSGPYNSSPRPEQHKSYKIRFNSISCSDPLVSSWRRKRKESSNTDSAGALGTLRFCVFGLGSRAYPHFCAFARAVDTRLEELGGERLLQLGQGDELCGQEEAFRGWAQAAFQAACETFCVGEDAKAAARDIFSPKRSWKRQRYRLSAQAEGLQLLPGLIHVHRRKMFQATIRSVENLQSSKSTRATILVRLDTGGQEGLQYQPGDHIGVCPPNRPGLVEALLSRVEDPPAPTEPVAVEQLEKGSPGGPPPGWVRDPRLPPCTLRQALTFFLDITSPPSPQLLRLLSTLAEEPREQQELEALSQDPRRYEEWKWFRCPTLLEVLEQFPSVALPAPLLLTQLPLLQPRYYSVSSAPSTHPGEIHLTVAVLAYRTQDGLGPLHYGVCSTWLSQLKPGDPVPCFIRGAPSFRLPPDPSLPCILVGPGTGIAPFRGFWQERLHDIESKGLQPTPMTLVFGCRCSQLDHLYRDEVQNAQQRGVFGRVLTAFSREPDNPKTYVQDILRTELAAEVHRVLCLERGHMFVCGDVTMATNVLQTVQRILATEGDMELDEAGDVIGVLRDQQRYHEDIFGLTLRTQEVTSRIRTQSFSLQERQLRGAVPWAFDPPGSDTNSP
Summary of the method: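 HEK293 cells transfected for 4 h at 37 °C with human nNOS (10 μg) or human eNOS (15 μg) plasmid (Fugene 6, 3:1). Cells replated at 5e5 cells/mL and dosed with compound at once; SEITU (100 μM final) as positive control. After 24 h, cells activated with A23187 (83 nM final) for eNOS or ionomycin (30 μM final) for nNOS. NO read 18 h later as nitrite-DAN fluorescence.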

Liver = test: Half life in mouse liver microsomes assessed as formation of oxidation product and glucuronide conjugate; type: ADME, Microsome
Summary of the method: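 Mouse liver microsomes run under combined phase I oxidation and phase II glucuronide conjugation; half-life reported in minutes.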

Mus musculus = test: Inhibition of LPS-induced iNOS activation in BALB/c mouse assessed as plasma nitrate levels administered via oral gavage before LPS challenge measured after 6 to 8 hrs using 2,3-diaminonaphthalene by fluorescence assay; type: functional
Summary of the method: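 Male BALB/c mice dosed by oral gavage (90% PEG/5% Tween 80/5% PVP + 0.5% w/v CMC) immediately before LPS (10 mg/kg ip in 0.9% NaCl). Mice killed at 6 h. EDTA plasma analysed for nitrate and drug levels; nitrite measured by DAN fluorescence.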

[7] = AUC in mouse at 3 mg/kg, iv and 10 mg/kg, po; type: ADME, organism-based; settings: plasma
Cytochrome P450 3A4 = Cytochrome P450 3A4 (Homo sapiens, UniProt P08684); test: Inhibition of human CYP3A4 at >60 uM; type: ADME
Chain of Cytochrome P450 3A4 (P08684 whole entry): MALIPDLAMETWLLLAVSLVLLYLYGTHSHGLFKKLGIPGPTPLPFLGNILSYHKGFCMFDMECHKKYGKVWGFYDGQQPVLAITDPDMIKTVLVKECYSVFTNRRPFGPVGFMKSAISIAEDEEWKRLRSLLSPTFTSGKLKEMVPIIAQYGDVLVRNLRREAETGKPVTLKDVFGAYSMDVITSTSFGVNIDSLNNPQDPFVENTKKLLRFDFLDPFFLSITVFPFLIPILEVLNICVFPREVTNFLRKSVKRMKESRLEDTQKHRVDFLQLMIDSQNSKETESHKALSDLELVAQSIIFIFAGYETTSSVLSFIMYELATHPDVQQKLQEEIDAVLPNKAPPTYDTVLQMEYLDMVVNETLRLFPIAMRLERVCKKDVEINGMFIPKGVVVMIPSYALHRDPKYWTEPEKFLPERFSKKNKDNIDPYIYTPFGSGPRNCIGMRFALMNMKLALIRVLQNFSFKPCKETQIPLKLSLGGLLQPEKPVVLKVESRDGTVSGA

Chain of Cytochrome P450 2D6 (P10635 whole entry): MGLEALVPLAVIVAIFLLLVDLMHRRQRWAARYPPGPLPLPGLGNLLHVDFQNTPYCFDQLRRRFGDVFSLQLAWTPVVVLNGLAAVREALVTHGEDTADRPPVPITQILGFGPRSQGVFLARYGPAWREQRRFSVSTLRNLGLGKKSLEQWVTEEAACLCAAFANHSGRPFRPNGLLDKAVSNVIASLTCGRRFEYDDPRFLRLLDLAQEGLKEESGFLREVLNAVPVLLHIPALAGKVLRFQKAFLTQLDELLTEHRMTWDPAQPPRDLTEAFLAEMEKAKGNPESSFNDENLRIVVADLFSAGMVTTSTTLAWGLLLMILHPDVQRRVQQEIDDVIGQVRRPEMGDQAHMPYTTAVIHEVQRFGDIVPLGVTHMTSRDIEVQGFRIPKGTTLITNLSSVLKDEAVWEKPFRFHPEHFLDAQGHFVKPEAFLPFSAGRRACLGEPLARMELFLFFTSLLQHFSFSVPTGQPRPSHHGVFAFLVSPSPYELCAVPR
Chain of Nitric oxide synthase, inducible (P35228 whole entry): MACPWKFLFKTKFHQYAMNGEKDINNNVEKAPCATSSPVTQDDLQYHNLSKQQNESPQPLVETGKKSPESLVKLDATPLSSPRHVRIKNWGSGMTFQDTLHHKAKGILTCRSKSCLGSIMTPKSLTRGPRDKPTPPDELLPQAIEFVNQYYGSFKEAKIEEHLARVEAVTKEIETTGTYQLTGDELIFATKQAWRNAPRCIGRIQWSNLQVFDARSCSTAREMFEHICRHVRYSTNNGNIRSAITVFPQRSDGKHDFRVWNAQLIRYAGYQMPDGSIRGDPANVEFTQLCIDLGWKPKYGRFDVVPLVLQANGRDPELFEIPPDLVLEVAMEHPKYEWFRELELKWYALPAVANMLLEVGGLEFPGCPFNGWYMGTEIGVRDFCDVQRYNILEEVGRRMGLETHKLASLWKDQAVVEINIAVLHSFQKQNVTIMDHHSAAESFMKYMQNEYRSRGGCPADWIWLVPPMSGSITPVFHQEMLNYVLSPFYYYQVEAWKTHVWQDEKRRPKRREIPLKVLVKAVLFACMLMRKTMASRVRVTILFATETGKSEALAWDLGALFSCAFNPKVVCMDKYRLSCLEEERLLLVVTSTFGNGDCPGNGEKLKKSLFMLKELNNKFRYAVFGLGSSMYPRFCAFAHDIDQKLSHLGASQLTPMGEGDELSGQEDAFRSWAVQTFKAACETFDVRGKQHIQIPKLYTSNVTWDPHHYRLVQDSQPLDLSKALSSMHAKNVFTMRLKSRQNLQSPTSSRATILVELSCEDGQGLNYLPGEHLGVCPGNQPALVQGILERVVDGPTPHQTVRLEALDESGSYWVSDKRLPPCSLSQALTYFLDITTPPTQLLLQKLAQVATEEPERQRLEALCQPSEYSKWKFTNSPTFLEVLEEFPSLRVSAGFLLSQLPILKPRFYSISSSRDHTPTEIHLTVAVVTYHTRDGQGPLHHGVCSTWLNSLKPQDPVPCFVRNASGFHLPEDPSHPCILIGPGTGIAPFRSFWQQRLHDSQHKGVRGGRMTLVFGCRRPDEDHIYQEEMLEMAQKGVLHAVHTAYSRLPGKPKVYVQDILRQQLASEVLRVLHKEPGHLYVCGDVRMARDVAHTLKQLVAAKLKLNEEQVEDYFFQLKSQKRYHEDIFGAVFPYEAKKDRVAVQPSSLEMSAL
Chain of Cytochrome P450 2C19 (P33261 whole entry): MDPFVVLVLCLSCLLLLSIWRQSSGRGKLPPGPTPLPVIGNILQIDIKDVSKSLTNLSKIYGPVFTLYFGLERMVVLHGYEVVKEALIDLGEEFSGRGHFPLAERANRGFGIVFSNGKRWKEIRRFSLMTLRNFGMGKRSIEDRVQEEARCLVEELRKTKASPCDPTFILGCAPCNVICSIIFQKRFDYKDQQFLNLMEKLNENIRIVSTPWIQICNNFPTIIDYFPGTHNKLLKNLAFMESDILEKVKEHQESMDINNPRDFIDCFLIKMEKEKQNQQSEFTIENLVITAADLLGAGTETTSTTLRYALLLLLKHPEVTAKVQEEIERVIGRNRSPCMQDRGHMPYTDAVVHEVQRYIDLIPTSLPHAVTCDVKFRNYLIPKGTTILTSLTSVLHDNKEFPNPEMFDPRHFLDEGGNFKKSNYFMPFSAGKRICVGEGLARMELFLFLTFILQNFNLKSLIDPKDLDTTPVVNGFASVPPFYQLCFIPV

O=c1cc(Cn2c(C3CCC3)nc3nccnc32)c2ccc(F)c(F)c2[nH]1
clearance [1]: 4.5 mL/min/kg | Vd [2]: 0.39 L/kg | Cmax [3]: 15000 ng/mL | half-life [4]: 2.3 h | bioavailability [5]: 62% | EC50 (Cytochrome P450 1A2): > 100 µM | inhibition (INH) (Cytochrome P450 2D6): < 50% | EC50 (Cytochrome P450 2C19): > 38 µM | EC50 [6]: 0.091 µM | EC50 (Nitric oxide synthase 3): 16.5 µM | t1/2 (Liver): > 2 h | ED50 (Mus musculus): 1 mg/kg

O=c1cc(Cn2c(C3CC(F)(F)C3)nc3nccnc32)c2cccc(F)c2[nH]1
clearance [1]: 6.2 mL/min/kg | Vd [2]: 0.67 L/kg | Cmax [3]: 8800 ng/mL | AUC [7]: 15000 ng·h/mL | half-life [4]: 2.3 h | bioavailability [5]: 55% | EC50 (Cytochrome P450 1A2): 35 µM | inhibition (INH) (Cytochrome P450 2D6): < 50% | EC50 (Cytochrome P450 2C19): 27 µM | EC50 [6]: 0.22 µM | EC50 (Nitric oxide synthase 3): > 100 µM | t1/2 (Liver): > 2 h | ED50 (Mus musculus): 3 mg/kg

CC(C)Cc1nc2ccccc2n1Cc1cc(=O)[nH]c2c(F)c(F)ccc12
clearance [1]: 12 mL/min/kg | Vd [2]: 1.1 L/kg | Cmax [3]: 8700 ng/mL | AUC [7]: 13300 ng·h/mL | half-life [4]: 5.2 h | bioavailability [5]: 81% | EC50 [6]: 0.38 µM | EC50 (Nitric oxide synthase 3): > 100 µM | t1/2 (Liver): 1.83 h

CC(C)Cc1nc2nccnc2n1Cc1cc(=O)[nH]c2c(F)c(F)ccc12
clearance [1]: 6.1 mL/min/kg | Vd [2]: 6.8 L/kg | AUC [7]: 11000 ng·h/mL | half-life [4]: 1.8 h | bioavailability [5]: 39% | EC50 (Cytochrome P450 1A2): > 100 µM | inhibition (INH) (Cytochrome P450 3A4): < 50% | inhibition (INH) (Cytochrome P450 2D6): < 50% | EC50 (Cytochrome P450 2C19): > 60 µM | EC50 [6]: 0.088 µM | EC50 (Nitric oxide synthase 3): 39 µM | t1/2 (Liver): 0.783 h | ED50 (Mus musculus): 0.5 mg/kg

O=c1cc(Cn2c(C3CCC3)nc3nccnc32)c2cccc(F)c2[nH]1
clearance [1]: 5.9 mL/min/kg | Vd [2]: 0.47 L/kg | AUC [7]: 25000 ng·h/mL | half-life [4]: 3.1 h | bioavailability [5]: 91% | EC50 (Cytochrome P450 1A2): > 100 µM | inhibition (INH) (Cytochrome P450 3A4): < 50% | inhibition (INH) (Cytochrome P450 2D6): < 50% | EC50 (Cytochrome P450 2C19): > 60 µM | EC50 [6]: 0.19 µM | EC50 (Nitric oxide synthase 3): 26 µM | t1/2 (Liver): > 2 h | ED50 (Mus musculus): 1.5 mg/kg
